Data taken from PMC8963331 (Toxicological Sciences, 2022).
Marks after values point to notes of the source that are not given here.

Key:
Time-mated female rats = experiment: Rat embryo–fetal development; assay type: in vivo; settings: for Corpora lutea (mean ± SD) / Implantation sites (mean ± SD) / Preimplantation loss (mean ± SD) / Total resorptions (mean ± SD) / Females with live fetuses / Pregnant females: rat EFD; for Females with live fetuses / Pregnant females: 22 total females
In short: (§1)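 Time-mated female Crl:CD Sprague Dawley rats, 10–12 weeks old at dosing start, gavaged daily (10 ml/kg) with 0 (vehicle), 30, 100 or 1000 mg/kg/day test compound on GDs 6–17; n = 22/group plus a toxicokinetic group. Cesarean-section counts: corpora lutea, implantation sites, preimplantation loss, resorptions. Fetuses weighed and checked for external, visceral and skeletal (Alizarin Red S, after evisceration) abnormalities. Fetal weights compared by ANCOVA/Dunnett with litter size as covariate.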

[1] = Rat embryo–fetal development; assay type: in vivo; settings: female, rat, in vivo, oral
In short: as §1

[2] = Dog 4-, 13-, 39-week repeat-dose general toxicity studies; assay type: in vivo; settings: both, beagle, dog, in vivo, oral
beagle dogs = experiment: as above; assay type: in vivo
[3] = Rabbit embryo–fetal development; assay type: in vivo; settings: female, rabbit, in vivo, oral
In short: (§2)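 Time-mated female rabbits, 6–8 months old at dosing start, gavaged daily (10 ml/kg) with vehicle or 10, 30 or 60 mg/kg/day test compound over GDs 7–19; n = 22/group plus a toxicokinetic group. Cesarean-section endpoints: corpora lutea, implantation sites, preimplantation loss, resorptions. Fetuses weighed and examined externally, viscerally and, after evisceration and Alizarin Red S staining, skeletally. Fetal weights analysed by ANCOVA with Dunnett's test, litter size as covariate.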

[4] = system: Time-mated female rabbits; experiment: Rabbit embryo–fetal development; assay type: in vivo; settings: for Corpora lutea (mean ± SD) / Implantation sites (mean ± SD) / Preimplantation loss (mean ± SD) / Total resorptions (mean ± SD) / Females with live fetuses / Pregnant females: rabbit EFD; for Females with live fetuses / Pregnant females: 22 total females
In short: as §2

[5] = mice; 10 mg/kg oral; ref Sandborn et al., 2020; cited from earlier work
[6] = system: JAK1, JAK2, JAK3, and TYK2; settings: ref Sandborn et al., 2020; cited from earlier work
[7] = system: JAK1, JAK2, JAK3, and TYK2; experiment: Human cellular JAK IC50; assay type: cell-based; settings: corrected with human plasma protein binding of 85.4%
[8] = Rat 4-, 13-, 26-week repeat-dose general toxicity studies; assay type: in vivo; settings: both, Sprague-Dawley (Crl:CD), rat, in vivo, oral
In short: (§3)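 Crl:CD Sprague Dawley rats, 7–8 weeks old at start, dosed daily by oral gavage (10 ml/kg) at 0 (vehicle), 30, 100 or 1000 mg/kg/day for 4, 13 or 26 weeks. n = 10/sex/group, plus 4-week dose-free recovery (n = 5/sex). Rats fasted overnight. Hematology, coagulation and clinical chemistry sampled at baseline, end of dosing and end of recovery. Sexes pooled; treated groups compared with vehicle; variance homogeneity by […] Levene test.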

[9] = system: Crl:CD Sprague Dawley (SD) rats; experiment: as above; assay type: in vivo
In short: as §3

[10] = dog, 39-week study, 100 mg/kg/day
[11] = dog, 39-week study, 100 mg/kg/day, reversible
[12] = dog, 39-week study, 30 and 100 mg/kg/day
[13] = rat, 4 weeks, 1000 mg/kg/day, reversible
[14] = rat, 13 weeks, 1000 mg/kg/day, reversible
[15] = rat, 26 weeks, 1000 mg/kg/day, reversible

## Cc1cc(Nc2cc3ncccc3c(N[C@@H]3C[C@H]4CC[C@@H](C3)N4CCC#N)n2)n[nH]1 [izencitinib, Izencitinib]
Time-mated female rats; 30 mg/kg/day oral GDs 6–17
  Corpora lutea (mean ± SD): 14 ± 2.0
  Implantation sites (mean ± SD): 14 ± 2.0
  Preimplantation loss (mean ± SD): 1.0 ± 0.9
  Total resorptions (mean ± SD): 0 ± 0.6
  Females with live fetuses: 22
  Pregnant females: 22
Time-mated female rats; 100 mg/kg/day oral GDs 6–17
  Corpora lutea (mean ± SD): 14 ± 2.3
  Implantation sites (mean ± SD): 13 ± 1.8
  Preimplantation loss (mean ± SD): 1.0 ± 1.2
  Total resorptions (mean ± SD): 0 ± 0.7
  Females with live fetuses: 22
  Pregnant females: 22
Time-mated female rats; 1000 mg/kg/day oral GDs 6–17
  Corpora lutea (mean ± SD): 14 ± 1.7
  Implantation sites (mean ± SD): 13 ± 1.9
  Preimplantation loss (mean ± SD): 1.0 ± 1.0
  Total resorptions (mean ± SD): 0 ± 1.1
  Females with live fetuses: 22
  Pregnant females: 22
Time-mated female rats; rat, all doses
  effects on cesarean section parameters: no effects
  fetal external, visceral, or skeletal malformations: no observations
[1]
  NOAEL: 1000 mg/kg/day
[2]
  NOAEL at 39 weeks: 30 mg/kg/day
Beagle dogs; all dog studies
  effects on ophthalmology, electrocardiography, food consumption, urinalysis: No effects
Beagle dogs; dog 4-week study, 300 mg/kg/day, after 12–13 days
  tolerability: not tolerated
Beagle dogs; dog 4-week study, 300/100 mg/kg/day, days 18 and 19
  early euthanasia: 3 dogs
Beagle dogs; dog 39-week study, 100 mg/kg/day, at 25–26 weeks, skin observations
  early euthanasia: 2 dogs
Beagle dogs; dog repeat-dose studies, up to highest tested doses
  organ weights and microscopic findings in male reproductive tissues: no microscopic findings
Beagle dogs; dog repeat-dose toxicity studies, any dose
  effects on lipid levels: no effects
Beagle dogs; dog, 4- and 13-week studies
  dose with decreased hematopoietic and lymphoid cellularity (microscopic): ≥ 100 mg/kg/day
Beagle dogs; dog, 4- and 13-week studies, 100 mg/kg/day, reversible
  red blood cell parameters, change: 0.82–0.85 ×
Beagle dogs; dog, 4- and 13-week studies, any dose
  changes in reticulocyte levels: No changes
Beagle dogs; dog, 4 weeks
  no observed adverse effect level: 30^c mg/kg/day
Beagle dogs; dog, 4 weeks, end of dosing phase
  effects on white blood cell parameters: No significant effects
Beagle dogs; dog, 13- and 39-week studies, 100 mg/kg/day
  fibrinogen levels, change: 1.3–1.4 ×
Beagle dogs; dog, 13 weeks
  effects on white blood cell, lymphocyte, or neutrophil counts: No izencitinib-related effects
  no observed adverse effect level: 30^c mg/kg/day
Beagle dogs; dog, 13 weeks, 100 mg/kg/day, reversible
  platelets, change: 1.5 ×
Beagle dogs; dog, 39-week study
  dose with decreased hematopoietic and lymphoid cellularity (microscopic): ≥ 30 mg/kg/day
Beagle dogs; [10]
  red blood cell parameters, change: 0.76–0.79 ×
  tolerability: not tolerated
Beagle dogs; dog, 39-week study, 100 mg/kg/day, after recovery
  hemoglobin levels, change: 0.87 ×
Beagle dogs; dog, 39-week study, 100 mg/kg/day, recovery animals
  white blood cell counts, change: 1.3 ×
Beagle dogs; [11]
  helper T cells (immunophenotyping), change: 0.71 ×
  lymphocyte counts, change: 0.70 ×
  total T cells (immunophenotyping), change: 0.71 ×
  total lymphocytes (immunophenotyping), change: 0.70 ×
Beagle dogs; dog, 39-week study, 100 mg/kg/day, without reversibility in 4-week recovery
  B cells (immunophenotyping), change: 0.59 ×
Beagle dogs; [12]
  neutrophils, change: 1.3–1.5 ×
  platelets, change: 1.3–2.2 ×
Beagle dogs; dog, 39-week study, 30 and 100 mg/kg/day, after recovery
  hematocrit, change: 0.90–0.92 ×
Beagle dogs; dog, 39-week study, 30 and 100 mg/kg/day, reversible
  reticulocytes, change: 0.45–0.51 ×
Beagle dogs; dog, 39 weeks, 30 mg/kg/day
  red blood cell parameters, change: 0.90–0.91 ×
Beagle dogs; dog, 39 weeks, 30 mg/kg/day, end of dosing phase
  white blood cell counts, change: 1.2 ×
Beagle dogs; dog, any dose, 3 studies
  effects on prothrombin time or activated partial thromboplastin time: No effects
Beagle dogs; dog, up to 100 mg/kg/day, all 3 studies
  microscopic findings in GI tissues: no adverse microscopic findings
[3]
  NOAEL: 60 mg/kg/day
[4]; rabbit
  effects on fetal parameters: no effects
[4]; 10 mg/kg/day oral GDs 7–19
  Corpora lutea (mean ± SD): 10 ± 1.7
  Implantation sites (mean ± SD): 10 ± 1.6
  Preimplantation loss (mean ± SD): 1.0 ± 0.8
  Total resorptions (mean ± SD): 0 ± 0.4
  Females with live fetuses: 20
  Pregnant females: 22
[4]; 30 mg/kg/day oral GDs 7–19
  Corpora lutea (mean ± SD): 11 ± 2.0
  Implantation sites (mean ± SD): 10 ± 1.9
  Preimplantation loss (mean ± SD): 1.0 ± 0.9
  Total resorptions (mean ± SD): 0 ± 0.4
  Females with live fetuses: 21
  Pregnant females: 21
[4]; 60 mg/kg/day oral GDs 7–19
  Corpora lutea (mean ± SD): 11 ± 2.3
  Implantation sites (mean ± SD): 10 ± 2.8
  Preimplantation loss (mean ± SD): 1.0 ± 1.5
  Total resorptions (mean ± SD): 1 ± 1.6
  Females with live fetuses: 21
  Pregnant females: 22
[4]; rabbit, any dose
  effects on cesarean section parameters: no adverse effects
[4]; rabbit, up to 60 mg/kg/day
  tolerability: well tolerated
[5]
  colon:plasma AUC ratio: 3883
[6]
  human cellular JAK IC50 range, uncorrected: 0.01273 to 0.08031 µg/mL
[7]
  human cellular JAK IC50 range, human plasma protein binding corrected: 0.08718 to 0.5501 µg/mL
[8]
  NOAEL at 26 weeks: 1000 mg/kg/day
[9]; rat repeat-dose studies, up to highest tested doses
  organ weights and microscopic findings in male reproductive tissues: no microscopic findings
[9]; rat repeat-dose toxicity studies, any dose
  effects on lipid levels: no effects
[9]; rat, 100 mg/kg/day
  spleen weight, change: 0.87 ×
[9]; rat, 1000 mg/kg/day
  spleen weight, change: 0.78–0.86 ×
[9]; rat, 4 weeks
  no observed adverse effect level: 1000^c mg/kg/day
[9]; rat, 4 weeks, 100 mg/kg/day, reversible
  platelet counts, change: 1.1 ×
[9]; [13]
  lymphocyte counts, change: 0.64 ×
  platelet counts, change: 1.2 ×
  white blood cell counts, change: 0.66 ×
[9]; rat, 4 weeks, any dose
  changes in red blood cell parameters: No changes
[9]; rat, 13 weeks
  no observed adverse effect level: 1000^c mg/kg/day
[9]; rat, 13 weeks, 100 mg/kg/day, reversible
  lymphocyte counts, change: 0.78 ×
[9]; rat, 13 weeks, 1000 mg/kg/day, end of dosing
  hemoglobin levels, change: 0.97 ×
[9]; rat, 13 weeks, 1000 mg/kg/day, end of recovery period
  hemoglobin levels, change: 0.95 ×
[9]; [14]
  lymphocyte counts, change: 0.64 ×
  platelet counts, change: 1.2 ×
  red blood cell counts, change: 0.96 ×
  white blood cell counts, change: 0.74 ×
[9]; rat, 26 weeks, 1000 mg/kg/day
  platelet counts, change: 1.1 ×
  white blood cell counts, change: 0.68 ×
[9]; [15]
  incidence of minimally decreased lymphoid cellularity, females: 1 of 10
  incidence of minimally decreased lymphoid cellularity, males: 4 of 10
[9]; rat, 26 weeks, all dose levels
  hemoglobin levels, change: 0.95 ×
[9]; rat, all repeat-dose studies
  effects on food consumption, ophthalmic evaluations, clinical chemistry, urinalysis: no effects
[9]; rat, any dose, 3 studies
  changes in reticulocyte levels: No changes
  effects on neutrophils: No izencitinib-related effects
[9]; rat, any dose, all 3 studies
  changes in coagulation parameters: no changes
[9]; rat, up to 1000 mg/kg/day, all studies
  other changes in organ weights or microscopic effects, including GI tissues: No other changes
[9]; rat, up to highest tested dose 1000 mg/kg/day, 4-, 13-, 26-week studies
  tolerability: well-tolerated
